This note sets out measurements from ChEMBL document CHEMBL4619720, “Synthesis and biological evaluation of new antioxidant and antiproliferative chalcogenobiotin derivatives for bladder carcinoma treatment” (Bioorg Med Chem, 2020).

The structures appear in SMILES notation. Calls of active or inactive are those of the source. No cut-off for these calls is given here.

Data set [1] has as its system 5637. In words: Antiproliferative activity against human 5637 cells assessed as inhibition of cell growth at 0.4 uM to 50 uM after 48 hrs by MTT assay. Type of data set: functional, cell-based. The procedure, abridged: (§1)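 Human bladder carcinoma 5637 cells, grown in DMEM with 10% FBS at 37 °C under 5% CO2, were seeded at 2 × 10^4 cells/well and cultured 24 h. Medium was then replaced with compound in DMEM/FBS, DMSO ≤0.5%, for 24 or 48 h. MTT was added for 3 h, formazan dissolved in DMSO, and OD read at 492 nm. Inhibition % = [1 − Abs treated/Abs control] × 100; three independent experiments.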

For data set [2], the system named is 5637. In words: Antiproliferative activity against human 5637 cells assessed as inhibition of cell growth at 0.4 uM to 50 uM after 24 hrs by MTT assay. Type of data set: functional, cell-based. The procedure, abridged:
as §1

Data set [3] can be described thus: Antioxidant activity assessed as half life of GPx-like activity to decompose hydrogen peroxide at 55 uM measured for 20 mins by spectrophotometer method.
In data set [4] the test system is CHO-K1. Put plainly: Cytotoxicity against CHOK1 cells assessed as inhibition of cell growth at 0.4 uM to 50 uM after 48 hrs by MTT assay. In kind it is cell-based, Cricetulus griseus. The conditions noted are these: chinese hamster, cho-k1, 48 h. The method, boiled down: (§2)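 CHO-K1 cells exposed to 0.4–50 µM for 24 and 48 h, then MTT reduction assay. Growth inhibition relative to control; IC50 by nonlinear regression; three independent experiments.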
A general note: Formazan colour is commonly taken as a measure of viable cells.

Data set [5] deals with CHO-K1. In words: Cytotoxicity against CHOK1 cells assessed as inhibition of cell growth at 0.4 uM to 50 uM after 24 hrs by MTT assay. Type of data set: cell-based, Cricetulus griseus. The conditions noted are these: chinese hamster, cho-k1, 24 h. The method, boiled down: as §2
Data set [6] is described as follows: Antioxidant activity assessed as inhibition of Fe(II)-induced lipid peroxidation after 30 mins by TBARS assay. Type of data set: functional. The procedure, abridged: (§3)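 Lipid peroxidation system: phosphatidylcholine 0.4 mg, FeSO4 55 µM, Tris-HCl pH 7.4 and compound (final 0–200 µM), 30 min at 37 °C. Then acetic acid buffer pH 3.4 plus 0.22% thiobarbituric acid, 1 h at 100 °C, n-butanol extraction of pink chromogen. IC50 from concentration curves; α-tocopherol and diphenyl diselenide as references; three independent experiments.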

Data set [7] in a line: Antioxidant activity assessed as inhibition of Fe(II)-induced lipid peroxidation at 200 uM after 30 mins by TBARS assay. Type of data set: functional. The procedure, abridged:
as §3

Data set [8] concerns 5637. In words: cells. Particulars: Homo sapiens, 5637, 48 h.
The nature of data set [9]: Antioxidant activity assessed as half life of DPPH radical scavenging activity at 500 uM for 180 mins measured every 30 mins relative to control. Type of data set: functional. The method, boiled down: (§4)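 Test compounds mixed with 0.3 mM DPPH in ethanol; single-point screen at 1 mM, time course at final 500 µM. Absorbance at 518 nm read every 30 min over 180 min. Positive controls were BHT (final 500 µM) and diphenyl diselenide (final 2 mM); t1/2 is the time to scavenge 50% of DPPH. DMSO vehicle; three independent experiments.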

Data set [10] is described as follows: Antioxidant activity assessed as DPPH radical scavenging activity at 1 mM for 180 mins measured every 30 mins relative to control. In kind it is functional. The method, boiled down:
as §4

Data set [11] is described as follows: Antioxidant activity assessed as GPx-like activity to decompose hydrogen peroxide at 450 uM measured for 20 mins by spectrophotometer method. In kind it is functional. The procedure, abridged: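 GPx-mimic assay with thiophenol replacing glutathione. Ethanol, thiophenol 2.5 mM and compound (final 0–450 µM; t1/2 also taken at 55 µM) or DMSO blank, started with H2O2 2.3 mM. […] followed at 305 nm for 20 min. Ebselen and diphenyl diselenide at 55 µM as references; three independent experiments.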

Data set [12] relates to 5637. Put plainly: Cell cycle arrest in human 5637 cells assessed as accumulation at G2/M phase at 12.5 uM after 24 hrs by propidium-iodide staining based flow cytometry. In kind it is functional. The method, boiled down:
(§5)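 5637 cells treated 24 h at 12.5 µM alongside untreated controls. DNA content measured by propidium iodide staining and flow cytometry. Triplicate treatments; analysis by two-way ANOVA with t-tests, p < 0.05.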
In general terms: Flow cytometry measures light scatter and fluorescence of single cells or particles in a stream.

A short description of data set [13]: Cytotoxicity against human leukocytes assessed as reduction in cell viability at 100 uM after 3 hrs by Trypan blue exclusion assay. The procedure, abridged: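 Leukocytes isolated from heparinized venous blood of healthy donors, 2 × 10^6/mL. Incubated 3 h in Hank's buffer with 10% human plasma containing DMSO (0.5%), compounds (100 µM) or t-butyl hydroperoxide (1 mM) as positive control. Three independent experiments.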

Data set [14] concerns 5637. Put plainly: Antiproliferative activity against human 5637 cells assessed as inhibition of cell growth at 0.4 uM to 50 uM by MTT assay. In kind it is functional, cell-based. Particulars: TDE = time-dependent effect. The procedure, abridged: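 5637 bladder carcinoma cells in DMEM/10% FBS at 37 °C, 5% CO2, log phase, seeded 2 × 10^4 per well for 24 h. Compound exposure 0.4–50 µM for 24 or 48 h, DMSO ≤0.5%. MTT (5 mg/mL in PBS) 3 h at 37 °C, formazan dissolved in DMSO, read at 492 nm. Inhibition % = [1 − Abs treated/Abs control] × 100; IC50 by nonlinear regression; three independent experiments.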

For data set [15], the system named is 5637. Put plainly: cells. Particulars: Homo sapiens, 5637, 24 h.
Data set [16] is described as follows: Cytotoxicity against human leukocytes assessed as reduction in cell viability at 1 mM after 3 hrs by Trypan blue exclusion assay. Particulars: 1000 µM.
The subject of data set [17] is CHO-K1. Put plainly: Cytotoxicity against CHOK1 cells assessed as inhibition of cell growth after 48 hrs by MTT assay relative to control. Particulars: Cricetulus griseus, CHO-K1, 48 h. In kind it is cell-based. The method, boiled down:
as §2

Data set [18] has as its system CHO-K1. Put plainly: Cytotoxicity against CHOK1 cells assessed as inhibition of cell growth after 24 hrs by MTT assay relative to control. Particulars: Cricetulus griseus, CHO-K1, 24 h. Type of data set: cell-based. The method, boiled down:
as §2

Data set [19] can be described thus: Toxicity in Swiss mouse assessed as survival rate at 100 umol/kg, sc administration and measured for 7 days. Type of data set: organism-based. The conditions noted are these: in vivo, 168 h. The method, boiled down: (§6)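 Adult male Swiss mice (25–30 g), n = 4 per group, given a single subcutaneous dose of 100 µmol/kg or DMSO 1 mL/kg. Monitored by closed-circuit TV for 168 h, with body weight, food and water intake recorded daily. Killed by decapitation at day 7; blood urea, creatinine, AST, ALT and alkaline phosphatase measured.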

Data set [20] in a line: Toxicity in Swiss mouse assessed as creatinine level in plasma at 100 umol/kg, sc administration and measured for 7 days. Particulars: in vivo, 168 h. Type of data set: organism-based. The method, boiled down: as §6
Data set [21] is described as follows: Toxicity in Swiss mouse assessed as urea level in plasma at 100 umol/kg, sc administration and measured for 7 days. Type of data set: organism-based. Particulars: in vivo, 168 h. The procedure, abridged: as §6
Data set [22] is described as follows: Toxicity in Swiss mouse assessed as effect on alanine aminotransferase level at 100 umol/kg, sc administration and measured for 7 days. Type of data set: organism-based. The conditions noted are these: in vivo, 168 h. The procedure, abridged:
as §6

A short description of data set [23]: Toxicity in Swiss mouse assessed as effect on alkaline phosphatase activity at 100 umol/kg, sc administration and measured for 7 days. Type of data set: organism-based. The conditions noted are these: in vivo, 168 h. The method, boiled down: as §6
For data set [24], the system named is 5637. Put plainly: Cell cycle arrest in human 5637 cells assessed as accumulation at S-phase at 12.5 uM after 24 hrs by propidium-iodide staining based flow cytometry. In kind it is functional. The procedure, abridged:
as §5

Data set [25] can be described thus: Toxicity in Swiss mouse assessed as increase in aspartate aminotransferase level in plasma at 100 umol/kg, sc administration and measured for 7 days. Type of data set: organism-based. Particulars: in vivo, 168 h. The method, boiled down:
as §6

A short description of data set [26]: Cytotoxicity against CHOK1 cells assessed as inhibition of cell growth at 12.5 uM after 24 hrs by MTT assay relative to control. The conditions noted are these: chinese hamster, CHO-K1 cells. Type of data set: cell-based, Cricetulus griseus. The method, boiled down: as §2

One may read the inhibition as how much of the control response was suppressed. Turning to `Cc1ccc([Se]CCCCOC(=O)CCCC[C@@H]2SC[C@@H]3NC(=O)N[C@@H]32)cc1`, the inhibition entry in the data set with 5637 [1] and in the data set on 5637 [2] was “inactive” throughout.
In the case of `O=c1c2ccccc2[se]n1-c1ccccc1`, the T1/2 in data set [3] was 56 min.
On to `O=C(O)CCCC[C@@H]1SC[C@@H]2NC(=O)N[C@@H]21` [BIOTIN], for which the Activity entry in the data set on CHO-K1 [4] and in the data set on CHO-K1 [5] was “Non-Toxic” throughout. Moreover, the inhibition result in the data set on 5637 [1] and with 5637 [2] was “inactive” throughout.
The IC50 is the concentration that gives 50% inhibition. As for `Cc1c(C)c2c(c(C)c1O)CC[C@@](C)(CCC[C@H](C)CCC[C@H](C)CCCC(C)C)O2` [ALPHA-TOCOPHEROL], the IC50 in [6] is 60.3 µM. Further, the inhibition entry in data set [7] is “Active”.
With `O=C1N[C@H]2[C@H](CS[C@H]2CCCCC(=O)OCCCC[Se]c2ccc(Cl)cc2)N1`, the inhibition result in the data set on 5637 [1] and with 5637 [2] was “inactive” throughout.
Consider `O=C1N[C@H]2[C@H](CS[C@H]2CCCCC(=O)OCCCC[Se]c2ccccc2)N1`, for which the inhibition result in the data set on 5637 [1] and in the data set on 5637 [2] was “inactive” each time.
As to `O=C1N[C@H]2[C@H](CS[C@H]2CCCCC(=O)OCCCCC[Te]c2ccccc2)N1`, the IC50 in the data set on 5637 [8] came out at 6.71 µM; in data set [6], 1.33 µM; with 5637 [15], 7.63 µM. In addition, the T1/2 in data set [9] was 23 min; in data set [3] it was 38.9 min. Further, the figures for the Activity in data set [10] and in data set [13] were 50% and “Non-Toxic”, respectively. The outcome (in [11]; with 5637 [12]) was Active. Besides, the inhibition result in the data set on 5637 [14] is “Tde”. Also, the inhibition entry in data set [7] was “Active”.
As to `COc1ccc([Se]CCCCOC(=O)CCCC[C@@H]2SC[C@@H]3NC(=O)N[C@@H]32)cc1`, the inhibition entry with 5637 [1] and in the data set with 5637 [2] was “inactive” throughout.
Take `CC(C)(C)OO` [TERT-BUTYL HYDROPEROXIDE]: in data set [16], the Activity entry was “Toxic”.
As for `O=C1N[C@H]2[C@H](CS[C@H]2CCCCC(=O)OCCCC[Te]c2ccccc2)N1`, the IC50 in the data set with 5637 [8] was determined as 4.73 µM; with CHO-K1 [17] it was 34.2 µM; in the data set on CHO-K1 [18] it was 70 µM; in data set [6] it was 5 µM; in the data set on 5637 [15], 5.8 µM. For the same molecule, the T1/2 in data set [9] was determined as 18 min; in data set [3] it was 15.8 min. The Activity in data set [10] is 50%; in data set [19] it was “Non-Toxic”; in data set [13], “Non-Toxic”; in data set [20] it was “Non-Toxic”; in data set [21], “Non-Toxic”; in data set [22] it was “Non-Toxic”. In addition, the results for the Activity result in data set [23] and in [25] were “Non-Toxic” and “Toxic”, respectively. Moreover, the result (in [11]; in the data set on 5637 [24]) was Active. In the data set with 5637 [14], the inhibition result was “Tde”. Besides, the inhibition result in data set [7] is “Active”.
Regarding `c1ccc([Se][Se]c2ccccc2)cc1`, the T1/2 is greater than 180 min in [9] and 120 min in data set [3]. The IC50 in data set [6] came to 248 µM. Further, in data set [11], the result was Active. In data set [7], the inhibition entry was “Active”.
Take `Cc1cc(C(C)(C)C)c(O)c(C(C)(C)C)c1`: the T1/2 in [9] turned out to be 20.7 min.
Consider `CCCCCCC[Te]c1ccccc1`, for which, in [26], the inhibition at 24 h, 12.5 µM came out at 50%.
